Assay results from ChEMBL document CHEMBL1138602, “Discovery of sodium 6-[(5-chloro-2-{[(4-chloro-2-fluorophenyl)methyl]oxy}phenyl)methyl]-2-pyridinecarboxylate (GSK269984A) an EP(1) receptor antagonist for the treatment of inflammatory pain” (Bioorg Med Chem Lett, 2009).

Key:
MDR1 = assay: Permeability in dog MDCK2 cells over expressing MDR1 assessed as efflux ratio after 1 hr; conditions: MDCK-MDR1
Cytochrome P450 2C19 = Cytochrome P450 2C19 (Homo sapiens, UniProt P33261); assay: Inhibition of human CYP2C19; type: ADME
Summary of the method: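 Inhibition of metabolism of fluorometric substrates (Cypex protocol); IC50 values are the mean of three experiments ± standard deviation.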

[1] = Intrinsic clearance in cynomolgus monkey hepatocytes measured per gram of liver at 0.54 to 0.7 X 10^6 cells/ml cell density; type: ADME, cell-based, Macaca fascicularis, Hepatocyte
Summary of the method: (§1)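 Intrinsic clearance in hepatocytes expressed as mL/min/g liver. Cell densities were 0.15–0.2 × 10^6 cells/mL or 0.54–0.7 × 10^6 cells/mL.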

Hepatocyte = assay: Intrinsic clearance in human hepatocytes measured per gram of liver at 0.54 to 0.7 X 10^6 cells/ml cell density; type: ADME, cell-based; summary of the method: as §1
[2] = Solubility in water after 0.5 hrs; type: physicochemical
Summary of the method: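 Solubility determined in water, FaSSIF and FeSSIF, all read at the 0.5 h time point.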

Prostacyclin receptor = Prostacyclin receptor (Homo sapiens, UniProt P43119); assay: Inhibition of IP receptor
Thromboxane A2 receptor = target: T1, Thromboxane A2 receptor (Homo sapiens, UniProt P21731); assay: Inhibition of TP receptor
T1 sequence (P21731 whole entry): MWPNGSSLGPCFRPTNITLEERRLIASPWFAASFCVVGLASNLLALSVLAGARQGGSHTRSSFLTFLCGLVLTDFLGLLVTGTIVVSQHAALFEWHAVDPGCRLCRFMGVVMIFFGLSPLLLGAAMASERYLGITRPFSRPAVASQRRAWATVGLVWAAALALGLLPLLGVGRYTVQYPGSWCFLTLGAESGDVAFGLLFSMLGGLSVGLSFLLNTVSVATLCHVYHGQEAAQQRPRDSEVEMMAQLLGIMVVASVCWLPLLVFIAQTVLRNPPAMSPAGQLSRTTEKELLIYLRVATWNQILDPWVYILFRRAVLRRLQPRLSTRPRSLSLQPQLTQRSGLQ

[3] = Drug level in blood of complete Freund's adjuvant induced rat inflammatory pain model at 10 mg/kg, bid measured after 1 hr on day 1; type: ADME, organism-based; design: dose 10 mg/kg; conditions: read-out: Drug uptake
Summary of the method: (§2)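 Satellite group dosed at 10 mg/kg b.i.d. for 5 days; blood sampled 1 h post-dose on day 1 and on day 5.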

[4] = Drug level in blood of complete Freund's adjuvant induced rat inflammatory pain model at 10 mg/kg, bid measured after 1 hr on day 5; type: ADME, organism-based; design: dose 10 mg/kg; conditions: read-out: Drug uptake; summary of the method: as §2
[5] = Drug level in brain of complete Freund's adjuvant-induced rat inflammatory pain model at 1 mg/kg, po administered after 23 hrs of adjuvant challenge measured after 1 hr; type: ADME, organism-based; design: dose 1 mg/kg, route oral; conditions: read-out: Drug uptake
Summary of the method: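 CFA rat study: oral doses of 1, 3 or 10 mg/kg given 23 h after intraplantar adjuvant, samples 1 h post-dose. Blood values are the mean from seven animals. Brain values are the mean from three animals.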

[6] = Ratio of drug level in brain to blood in complete Freund's adjuvant-induced rat inflammatory pain model at 10 mg/kg, po administered after 23 hrs of adjuvant challenge measured after 1 hr; type: ADME, organism-based; design: dose 10 mg/kg, route oral; conditions: brain and blood
Summary of the method: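 Rat CFA inflammatory pain model: oral dosing at 1, 3 or 10 mg/kg 23 h after intraplantar adjuvant; blood and brain sampled 1 h post-dose from the same animal; Br:Bl ratio is the mean from three animals.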

[7] = Drug level in rat blood at 0.5 mg/kg/hr administered by infusion for 12 hrs; type: ADME, organism-based; conditions: intravenous, read-out: Drug uptake
Summary of the method: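 Steady-state 12 h infusion at 5 mL/kg/h to reach a target dose of 0.5 mg/kg/h; blood and brain concentrations measured. Data are the mean from three animals.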

[8] = Ratio of drug level in brain to blood of rat at 0.5 mg/kg/hr administered by infusion for 12 hrs; conditions: brain and blood, intravenous
[9] = Oral bioavailability in Sprague-Dawley rat at 3 mg/kg; type: ADME, organism-based; conditions: in vivo
Summary of the method: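 Single oral dose of 3 mg/kg in 1% (w/v) methylcellulose vehicle. Rats were male Sprague-Dawley; dogs were beagle. Bioavailability (Fpo) determined.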

[10] = Clearance in cynomolgus monkey blood at 1 mg/kg administered by intravenous infusion for 1 hr; type: ADME, organism-based, Macaca fascicularis; design: dose 1 mg/kg, route intravenous
Summary of the method: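 Intravenous administration as a 1 h infusion of a 1 mg/kg dose. Rats were male Sprague-Dawley; dogs were beagle; monkeys were cynomolgus. Blood clearance, Vss and half-life determined.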

Chain of Cytochrome P450 2C19 (P33261 whole entry): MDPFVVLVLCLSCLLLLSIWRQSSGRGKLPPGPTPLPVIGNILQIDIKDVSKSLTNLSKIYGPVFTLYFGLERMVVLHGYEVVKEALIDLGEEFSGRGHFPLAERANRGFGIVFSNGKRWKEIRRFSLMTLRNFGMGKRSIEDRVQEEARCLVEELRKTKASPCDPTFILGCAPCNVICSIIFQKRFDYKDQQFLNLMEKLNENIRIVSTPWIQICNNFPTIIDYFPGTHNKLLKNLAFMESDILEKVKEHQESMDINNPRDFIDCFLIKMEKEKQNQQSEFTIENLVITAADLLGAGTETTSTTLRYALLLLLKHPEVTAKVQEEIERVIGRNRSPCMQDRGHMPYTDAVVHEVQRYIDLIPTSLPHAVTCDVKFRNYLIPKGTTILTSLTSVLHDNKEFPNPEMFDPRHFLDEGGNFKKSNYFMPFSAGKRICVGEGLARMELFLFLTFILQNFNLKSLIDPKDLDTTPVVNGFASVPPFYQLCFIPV
Chain of Prostacyclin receptor (P43119 whole entry): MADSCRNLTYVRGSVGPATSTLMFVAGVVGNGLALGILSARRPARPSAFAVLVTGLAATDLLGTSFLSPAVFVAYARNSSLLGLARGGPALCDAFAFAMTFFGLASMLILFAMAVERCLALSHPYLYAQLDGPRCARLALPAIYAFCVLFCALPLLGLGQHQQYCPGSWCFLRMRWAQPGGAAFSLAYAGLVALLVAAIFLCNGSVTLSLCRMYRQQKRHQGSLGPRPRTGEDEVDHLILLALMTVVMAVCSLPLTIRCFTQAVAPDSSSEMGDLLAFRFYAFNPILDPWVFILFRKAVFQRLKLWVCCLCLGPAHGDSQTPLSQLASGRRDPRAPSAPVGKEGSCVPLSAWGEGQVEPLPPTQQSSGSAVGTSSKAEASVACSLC

- efflux ratio at 1 h (MDR1): 0.9
- IC50 (Cytochrome P450 2C19): 85000 nM
- CL [1]: 2.7 mL/min/g
- CL (Hepatocyte): 0.7 mL/min/g
- solubility at 0.5 h [2]: 890 µg/mL
- IC50 (Prostacyclin receptor): > 1000 nM
- Ki (Thromboxane A2 receptor): 10 nM
- concentration at 1 h [3]: 2390 nM
- concentration at 1 h [4]: 2610 nM
- concentration at 1 h [5]: 60 nM
- Kp at 1 h [6]: 0.39
- concentration at 12 h [7]: 955 nM
- Kp at 12 h [8]: 0.24
- bioavailability [9]: 94%
- clearance [10]: 41 mL/min/kg
SMILES: O=C([O-])c1cccc(Cc2cc(Cl)ccc2OCc2ccc(Cl)cc2F)n1.[Na+]
